In ChEMBL document CHEMBL1138620, “Synthesis and antiproliferative evaluation of pyrazolo[1,5-a]-1,3,5-triazine myoseverin derivatives” (Bioorg Med Chem, 2009) one finds IC50, Activity and inhibition data, which are given here for four compounds.

Structures are written as SMILES. Calls of active or inactive are those of the source. The calls are words filed in the database; no cut-off is given here.

One test deals with CCRF-CEM. Nature of the test: Cytotoxicity against human CEM cells after 72 hrs by MTT assay. The format is functional, cell-based. Summed up:
(§1)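 Cells (5 × 10^3/well) were seeded and incubated 24 h before drug addition, then exposed for 72 h. MTT was added (5 mg/mL stock) and growth was taken as absorbance relative to untreated wells. IC50 is the dose giving 50% growth inhibition. Three experiments were run, each in triplicate. Media: D-MEM with 10% FCS for MCF-7, HCT116, SW48 and SW480; RPMI1640 with 10% FCS for Mes-sa and CEM.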

Test [1] concerns HeLa. Nature of the test: Antimitotic activity in human HeLa cells expressing GFP-tubulin assessed as induction of mitotic deffects at 50 uM by flow cytometry. The format is functional, cell-based.
Test [2] has as its system SW480. Nature of the test: Cell cycle arrest in human SW480 cells assessed as accumulation at G1 phase at 30 uM after 24 hrs by flow cytometry. The format is functional. A digest of the protocol:
(§2)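 Colorectal lines were cultured in D-MEM with 10% FCS and treated at 30 µM for 24 h. Cells (10^6/mL) were resuspended in propidium iodide solution, held at 4 °C overnight and analysed by flow cytometry for DNA content. Values are means of three experiments ± SD.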

Test [3] has as its system HCT-116. Nature of the test: Cell cycle arrest in human HCT116 cells assessed as accumulation at G2/M phase at 30 uM after 24 hrs by flow cytometry. The format is functional. Summed up: as §2
Test [4] has as its system SW480. Nature of the test: Cell cycle arrest in human SW480 cells assessed as accumulation at G2/M phase at 30 uM after 24 hrs by flow cytometry. The format is functional. A digest of the protocol: as §2
For test [5], the system named is SW48. The test is described as follows: Cell cycle arrest in human SW48 cells assessed as accumulation at G1 phase at 30 uM after 24 hrs by flow cytometry. The format is functional. Summed up:
as §2

Test [6] has as its system SW48. Nature of the test: Cell cycle arrest in human SW48 cells assessed as accumulation at G2/M phase at 30 uM after 24 hrs by flow cytometry. The format is functional. Summed up:
as §2

The species named for another test is Bos taurus. Nature of the test: Inhibition of tubulin polymerization in bovine brain relative to baseline. Particulars: concentration not given here. Summed up:
(§3)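 Purified bovine brain tubulin (29 µM) was added to PEM buffer (100 mM PIPES, 1 mM MgCl2, 1 mM EGTA) with increasing inhibitor concentrations, up to 100 µM, in DMSO at equal DMSO levels. Polymerization was followed by absorbance at 340 nm for at least 1 h at 37 °C, and IC50 was taken from concentration–response plots.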

Test [7] has as its system HCT-116. The test is described as follows: Cell cycle arrest in human HCT116 cells assessed as accumulation at G1 phase at 30 uM after 24 hrs by flow cytometry. The format is functional. A digest of the protocol:
as §2

The test system of test [8] is HCT-116. Nature of the test: Cell cycle arrest in human HCT116 cells assessed as accumulation at S phase at 30 uM after 24 hrs by flow cytometry. The format is functional. Summed up:
as §2

For test [9], the system named is SW48. The test is described as follows: Cytotoxicity against human SW48 cells after 72 hrs by MTT assay. The format is functional, cell-based. The settings on record: SW48, 72 h. Summed up: as §1
A further test has as its system MCF7. The test is described as follows: Cytotoxicity against human MCF7 cells after 72 hrs by MTT assay. The format is functional, cell-based. The settings on record: MCF7, 72 h. Summed up: as §1
The test system of test [10] is SW480. The test is described as follows: Cytotoxicity against human SW480 cells after 72 hrs by MTT assay. The format is functional, cell-based. The settings on record: SW480, 72 h. Summed up:
as §1

For test [11], the system named is HCT-116. Nature of the test: Cytotoxicity against human HCT116 cells after 72 hrs by MTT assay. Particulars: HCT-116, 72 h. The format is functional, cell-based. Summed up:
as §1

For test [12], the system named is SW48. The test is described as follows: Cell cycle arrest in human SW48 cells assessed as accumulation at S phase at 30 uM after 24 hrs by flow cytometry. The format is functional. A digest of the protocol:
as §2

The test system of test [13] is SW480. The test is described as follows: Cell cycle arrest in human SW480 cells assessed as accumulation at S phase at 30 uM after 24 hrs by flow cytometry. The format is functional. Summed up:
as §2

Test [14] can be described thus: Cytotoxicity against human MES-SA cells after 72 hrs by MTT assay. The format is functional, cell-based. Summed up:
as §1

For test [15], the system named is HeLa. Nature of the test: Antimitotic activity in human HeLa cells expressing GFP-tubulin assessed as induction of mitotic deffects by flow cytometry. The format is functional, cell-based.
Test [16] has as its system HeLa. Nature of the test: Antimitotic activity in human HeLa cells expressing GFP-tubulin assessed as increase in aberration of mitotic spindle after 24 hrs by fluorescence microscopy. The format is functional, cell-based. Particulars: in the assay text read “6 hrs” for “24 hrs”. A digest of the protocol: (§4)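 HeLa cells were grown in DMEM with 10% FBS at 37 °C in 5% CO2 and left to adhere for at least 36 h on poly-D-lysine-coated coverslips. Drugs were diluted in medium from 50 mM DMSO stocks. Cells were fixed with 1% paraformaldehyde then cold methanol and stained with anti-β-tubulin plus a FITC secondary, with propidium iodide counterstain. Aberrant spindles were scored as a percentage of total spindles counted.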

Test [17] has as its system HeLa. The test is described as follows: Antimitotic activity in human HeLa cells expressing GFP-tubulin assessed as block of G2/M phase after 24 hrs by flow cytometry. The format is functional, cell-based. Summed up: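 HeLa cells were exposed to increasing inhibitor concentrations for 24 h. The percentage of G2/M cells was determined by flow cytometry, with nocodazole as the reference mitotic inhibitor.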

Test [18] can be described thus: Inhibition of tubulin polymerization in bovine brain. More on the design: species or system Bos taurus. Summed up: as §3
The subject of test [19] is HeLa. The test is described as follows: Antimitotic activity in human HeLa cells expressing GFP-tubulin assessed as aberration of mitotic spindle at 12 uM after 24 hrs by fluorescence microscopy. The format is functional. The settings on record: in the assay text read “6 hrs” for “24 hrs”. A digest of the protocol:
as §4

For test [20], the system named is HeLa. The test is described as follows: Antimitotic activity in human HeLa cells expressing GFP-tubulin assessed as collapse of spindle microtubule at 12 uM.

Regarding `COc1ccc(CNc2nc(NCc3ccc(OC)cc3)n3ncc(Br)c3n2)cc1`, the IC50 in the test on CCRF-CEM came to 38.5 µM; in the test on SW48 [9], 7.5 µM; with MCF7, 35.5 µM; in the test on SW480 [10] it was 26.5 µM; in the test with HCT-116 [11], 25 µM; in [14] it was 43 µM. Besides, the result in the test on HeLa [1] was inactive. Also, the Activity worked out at 62% with SW480 [2]; 55.5% in the test with HCT-116 [3]; 28% with SW480 [4]; 50% with SW48 [5]; 42.5% in the test on SW48 [6]; 44% in the test on HCT-116 [7]. The values for the Activity in the test with HCT-116 [8], in the test on SW48 [12] and in the test with SW480 [13] were 0.5%, 0.5% and 9%, respectively. The inhibition in the test listed under Bos taurus is 50%.

As for `COc1ccc(CNc2nc(NCc3ccc(OC)cc3)n3nccc3n2)cc1`, the IC50 with CCRF-CEM turned out to be 13 µM; in the test on SW48 [9], 5.2 µM; with MCF7, 34 µM; in the test with SW480 [10], 8.1 µM; with HCT-116 [11], 6.2 µM; in test [18], 3.4 µM. This compound also gave an IC50 in test [14] of 45 µM. Moreover, the Activity in the test with SW480 [2] amounted to 43%; with HCT-116 [3], 51%; in the test on SW480 [4], 42%; in the test with SW48 [5], 16%; with SW48 [6], 62%; in the test with HCT-116 [7], 19%. Besides, the Activity result in the test with HeLa [16] was “Dose-dependent effect”; with HCT-116 [8], 29%; with SW48 [12], 21%; in the test on SW480 [13], 15%; in the test with HeLa [19] it was 100%. Also, the outcome in the test on HeLa [15] and in the test with HeLa [17] was Active.

On to `COc1ccc(CNc2nc(NCc3ccc(OC)cc3)c3ncn(C(C)C)c3n2)cc1` [MYOSEVERIN], for which the IC50 in the test with CCRF-CEM is 5.7 µM; in the test on SW48 [9], 2.7 µM; with MCF7 it was 11.5 µM; with SW480 [10], 4.8 µM; in the test on HCT-116 [11], 3.3 µM; in test [18], 3.6 µM. This compound had an IC50 in test [14] of 8.5 µM. The Activity was found to be 12.5% with SW480 [2]; 88% in the test with HCT-116 [3]; 84.5% with SW480 [4]; 1% in the test with SW48 [5]; 98% in the test on SW48 [6]; 1.8% in the test with HCT-116 [7]. Further, the Activity entry in the test with HeLa [16] was “Dose-dependent effect”; with HCT-116 [8], 9.5%; with SW48 [12], 1%; with SW480 [13], 3%; with HeLa [19] it was 100%. The result in the test with HeLa [20], with HeLa [15] and in the test on HeLa [17] was Active.

Consider `COc1ccc(CNc2nc(NCc3ccc(OC)cc3)n3ncc(C(C)C)c3n2)cc1`, for which the IC50 came to 5.4 µM in the test with CCRF-CEM; 2.6 µM in the test with SW48 [9]; 51.5 µM in the test with MCF7; 5.5 µM with SW480 [10]; 4.6 µM in the test with HCT-116 [11]; 3.6 µM in [18]. The compound further came in with an IC50 in test [14] of 23 µM. For the same compound, the Activity with SW480 [2] turned out to be 3%; in the test with HCT-116 [3], 89.3%; with SW480 [4], 91.2%; with SW48 [5] it was 22.4%; in the test with SW48 [6], 75.4%; with HCT-116 [7], 8%. Also, the Activity entry with HeLa [16] was “Dose-dependent effect”; with HCT-116 [8] it was 2.8%; in the test with SW48 [12], 1.3%; with SW480 [13] it was 5.9%; in the test on HeLa [19], 100%. Also, the outcome in the test on HeLa [15] and in the test on HeLa [17] was Active.
